The values below come from ChEMBL document CHEMBL4665801, “Pyrazole-Based Lactate Dehydrogenase Inhibitors with Optimized Cell Activity and Pharmacokinetic Properties” (J Med Chem, 2020).

Molecules are shown by their SMILES. pIC50: −log10 of the molar value. Calls of active or inactive are those of the source. The rule behind the calls is not given here.

Assay [1] has as its target T1, L-lactate dehydrogenase A chain (Homo sapiens, UniProt P00338). Nature of the assay: Inhibition of GS[HiBiT]GS-tagged LDHA (unknown origin) expressed in HEK-293T cells measured after 1 hr by […]. Format: cell-based. The gist of the method:
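HEK293T cells were transiently transfected for 24 h with CMV-driven LDHA carrying a C-terminal GS[HiBiT]GS tag, then reseeded at 2500 cells/well in DPBS with Ca/Mg and 1 g/L glucose. […] Cells were lysed with NP40, and 11S (100 nM final) plus furimazine was added.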
(With HiBiT, luminescence reflects the tagged protein that the partner subunit can reach.)

For assay [2], the target named is T1, L-lactate dehydrogenase A chain. Nature of the assay: Inhibition of LDHA in human A673 cells assessed as decrease in lactate production incubated for 2 hrs by lactate oxidase-coupled fluorescence based assay. The format is cell-based.
Another assay is filed under the species Sus scrofa. Description: Inhibition of porcine heart MDH using malic acid as substrate preincubated for 10 mins followed by substrate addition and measured after 5 mins by resazurin based fluorescence based assay. As to conditions: time 15.0 min. (Resazurin is reduced to fluorescent resorufin, in cell work by metabolically active cells.)
The target in assay [3] is T1, L-lactate dehydrogenase A chain. Nature of the assay: Inhibition of LDHA in human MIA PaCa-2 cells assessed as decrease in lactate production incubated for 2 hrs by lactate oxidase-coupled fluorescence based assay. The format is cell-based.
In assay [4] the target is L-lactate dehydrogenase B chain (Homo sapiens) (UniProt P07195). Description: Inhibition of recombinant human LDHB using sodium pyruvate as substrate preincubated for 5 mins followed by diaphorase/resazurin addition and measured after 20 mins by fluorescence based assay.
The next assay has as its system MIA PaCa-2. Description: Cytotoxicity against human MIA PaCa-2 cells assessed as reduction in cell viability after 48 hrs by CellTiter-Glo assay. Format: functional, cell-based. Conditions: MIA PaCa-2, 48 h.
Assay [5] has as its target T1, L-lactate dehydrogenase A chain. Nature of the assay: Inhibition of recombinant human LDHA using sodium pyruvate as substrate preincubated for 5 mins followed by diaphorase/resazurin addition and measured after 20 mins by fluorescence based assay.
The subject of the next assay is A673. Nature of the assay: Cytotoxicity against human A673 cells assessed as reduction in cell viability after 48 hrs by CellTiter-Glo assay. The format is functional, cell-based. As to conditions: A673, 48 h. Background: In ATP-based viability assays light output follows the ATP content of the culture.

Sequence of L-lactate dehydrogenase B chain (Homo sapiens) (P07195 2-334 limits assumed): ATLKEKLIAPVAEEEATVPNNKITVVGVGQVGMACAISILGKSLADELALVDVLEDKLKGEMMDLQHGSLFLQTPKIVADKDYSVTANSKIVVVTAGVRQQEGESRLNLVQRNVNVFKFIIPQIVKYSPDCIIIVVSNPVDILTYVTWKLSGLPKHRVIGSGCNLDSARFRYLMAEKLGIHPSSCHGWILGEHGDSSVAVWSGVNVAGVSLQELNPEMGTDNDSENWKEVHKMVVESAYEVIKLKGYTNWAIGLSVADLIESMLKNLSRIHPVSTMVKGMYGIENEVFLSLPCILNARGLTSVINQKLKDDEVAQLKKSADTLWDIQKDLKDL

Consider `CC(C)(C)/C=C/c1cc(-c2nn(-c3nc(C(=O)O)cs3)c(CC3CC3)c2Cc2ccc(S(N)(=O)=O)c(F)c2)ccc1F`, for which the pIC50 is 6.95 in assay [1]; 6.44 in assay [2]; 6.59 in assay [3]; 5.72 with MIA PaCa-2; 7.23 in assay [5]; 5.65 in the assay on A673. For the same compound, the inhibition entry in the assay filed under Sus scrofa was “inactive”. In assay [4], the inhibition entry was “Active”.
`NS(=O)(=O)c1ccc(Cc2c(-c3ccc(F)c(C#Cc4cccs4)c3)nn(-c3nc(C(=O)O)cs3)c2CC2CC2)cc1F`: the pIC50 in assay [1] was 7.05; in assay [2] it was 6.36; in assay [3], 6.51; in the assay with MIA PaCa-2 it was 6.57; in assay [5], 7.49; with A673 it was 6.58. Also, the inhibition result in the assay listed under Sus scrofa is “inactive”. Further, the inhibition result in assay [4] was “Active”.
Turning to `CC#Cc1cc(-c2nn(-c3nc(C(=O)O)cs3)c(CC3CC3)c2Cc2ccc(S(N)(=O)=O)c(F)c2)ccc1F`, the pIC50 was 6.92 in assay [1]; 6.30 in assay [2]; 6.35 in assay [3]; 6.49 in the assay with MIA PaCa-2; 7.96 in assay [5]; 6.48 with A673. The inhibition entry in the assay listed under Sus scrofa was “inactive”. For the same compound, the inhibition entry in assay [4] was “Active”.
With `COCC#Cc1cc(-c2nn(-c3nc(C(=O)O)cs3)c(CC3CC3)c2Cc2ccc(S(N)(=O)=O)c(F)c2)ccc1F`, the pIC50 in assay [1] was 6.92; in assay [2], 6.11; in assay [3], 6.28; with MIA PaCa-2 it was 5.96; in assay [5] it was 8.10; in the assay on A673, 5.91. In addition, in the assay listed under Sus scrofa, the inhibition result is “inactive”. In addition, in assay [4], the inhibition result was “Active”.
For `NS(=O)(=O)c1ccc(Cc2c(-c3ccc(F)c(C#CCCO)c3)nn(-c3nc(C(=O)O)cs3)c2CC2CC2)cc1F`, the pIC50 in assay [1] is 6.24; in assay [2], 5.61; in assay [3] it was 5.78; in the assay with MIA PaCa-2 it was 5.88; in assay [5], 8.52; with A673, 5.75. Moreover, the inhibition entry in the assay filed under Sus scrofa was “inactive”. Moreover, the inhibition entry in assay [4] was “Active”.
As to `NS(=O)(=O)c1ccc(Cc2c(-c3cccc(-c4ccccc4)c3)nn(-c3nc(C(=O)O)cs3)c2CC(F)(F)F)cc1`, the pIC50 in assay [1] is 4.80; in assay [2], 5.01; in assay [3], 4.71; with MIA PaCa-2, 5.50; in assay [5], 6.56; in the assay with A673, 6.83. For the same compound, in the assay listed under Sus scrofa, the inhibition result is “inactive”. The inhibition entry in assay [4] is “Active”.
For `Cc1ccsc1C#Cc1cccc(-c2nn(-c3nc(C(=O)O)cs3)c(CC3CC3)c2Cc2ccc(S(N)(=O)=O)c(F)c2)c1`, the pIC50 was 6.92 in assay [1]; 6.41 in assay [2]; 6.38 in assay [3]; 6.34 in the assay with MIA PaCa-2; 7.00 in assay [5]. In addition, the inhibition entry in the assay filed under Sus scrofa was “inactive”. Further, the inhibition result in assay [4] was “Active”.
Take `Cn1cncc1C#Cc1cc(-c2nn(-c3nc(C(=O)O)cs3)c(CC3CC3)c2Cc2ccc(S(N)(=O)=O)c(F)c2)ccc1F`: the pIC50 in assay [1] was 6.52; in assay [2], 5.80; in assay [3] it was 5.97; in the assay on MIA PaCa-2, 5.86; in assay [5], 8.10. Further, the inhibition result in the assay listed under Sus scrofa was “inactive”. For the same compound, the inhibition entry in assay [4] is “Active”.
For the compound `NS(=O)(=O)c1ccc(Cc2c(-c3ccc(F)c(C#CC4CCOC4)c3)nn(-c3nc(C(=O)O)cs3)c2CC2CC2)cc1F` (configuration not stated), the pIC50 is 7.05 in assay [1]; 5.90 in assay [2] (a673); 6.08 in assay [3]; 8.15 in assay [5]; 6.01 in the assay with A673. In addition, in the assay filed under Sus scrofa, the inhibition result is “inactive”. In addition, in assay [4], the inhibition result was “Active”.
Regarding `NS(=O)(=O)c1ccc(Cc2c(-c3cccc(-c4ccccc4)c3)nn(-c3nc(C(=O)O)cs3)c2CC2CC2(F)F)cc1` (configuration not stated), the pIC50 in assay [1] is 6.30; in assay [2], 5.85; in assay [3] it was 5.76; with MIA PaCa-2, 4.97; in assay [5] it was 7.60; in the assay with A673 it was 5.33. The inhibition entry in the assay filed under Sus scrofa was “inactive”. Besides, the inhibition entry in assay [4] was “Active”.
Turning to `CC#Cc1cccc(-c2nn(-c3nc(C(=O)O)cs3)c(CC3CC3)c2Cc2ccc(S(N)(=O)=O)c(F)c2)c1`, the pIC50 in assay [1] is 6.82; in assay [2], 6.15; in assay [3], 6.28; in the assay on MIA PaCa-2 it was 6.21; in assay [5], 8.05. Moreover, the inhibition result in the assay listed under Sus scrofa was “inactive”. The inhibition result in assay [4] was “Active”.
In the case of `NS(=O)(=O)c1ccc(Cc2c(-c3ccc(F)c(-c4ccccc4)c3)nn(-c3nc(C(=O)O)cs3)c2CC2CC2)cc1F`, the pIC50 in assay [1] was 6.85; in assay [2], 6.33; in assay [3], 6.23; in the assay on MIA PaCa-2 it was 5.47; in assay [5], 7.64; with A673, 5.87. For the same compound, the inhibition result in the assay listed under Sus scrofa was “inactive”. Also, the inhibition result in assay [4] was “Active”.
Take `NS(=O)(=O)c1ccc(Cc2c(-c3cccc(-c4ccccc4)c3)nn(-c3nc(C(=O)O)cs3)c2C2CC2(F)F)cc1` (configuration not stated): the pIC50 in assay [1] is 5.60; in assay [2], 5.73; in assay [3] it was 5.32; in the assay with MIA PaCa-2 it was 4.75; in assay [5] it was 7.44; with A673, 4.61. Also, the inhibition entry in the assay filed under Sus scrofa is “inactive”. Moreover, in assay [4], the inhibition result is “Active”.
As for `NS(=O)(=O)c1ccc(Cc2c(-c3ccc(F)c(C#CCN4CCCC4)c3)nn(-c3nc(C(=O)O)cs3)c2CC2CC2)cc1F`, the pIC50 in assay [1] was 6.57; in assay [2], 5.96; in assay [3] it was 6.00; in assay [5], 8.10. In the assay filed under Sus scrofa, the inhibition result was “inactive”. Further, the inhibition result in assay [4] was “Active”.
Take `CC(C)(C)c1ccc(C#Cc2cc(-c3nn(-c4nc(C(=O)O)cs4)c(CC4CC4)c3Cc3ccc(S(N)(=O)=O)c(F)c3)ccc2F)s1`: the pIC50 in assay [1] was 4.97; in assay [2], 6.28; in assay [3] it was 6.29; with MIA PaCa-2 it was 6.18; in assay [5], 6.15. The inhibition result in the assay listed under Sus scrofa is “inactive”. Also, the inhibition entry in assay [4] was “Active”.
`NS(=O)(=O)c1ccc(Cc2c(-c3cccc(-c4ccccc4)c3)nn(-c3nc(C(=O)O)cs3)c2CC2CC2)c(F)c1`: the pIC50 in assay [2] was 5.35; in assay [3] it was 5.19; in the assay on MIA PaCa-2, 5.24; in assay [5], 6.64; in the assay with A673, 4.94. For the same compound, the inhibition entry in the assay filed under Sus scrofa is “inactive”. Also, the inhibition entry in assay [4] was “Active”.
As to `NS(=O)(=O)c1ccc(Cc2c(-c3cccc(C#Cc4ccc(C5CC5)s4)c3)nn(-c3nc(C(=O)O)cs3)c2CCC2CC2)cc1F`, the pIC50 in assay [1] was 6.72; in assay [2] it was 6.36; in assay [3], 6.41; in the assay on MIA PaCa-2, 6.58; in assay [5] it was 6.51. In the assay listed under Sus scrofa, the inhibition result is “inactive”. Besides, the inhibition result in assay [4] is “Active”.
Take `NS(=O)(=O)c1ccc(Cc2c(-c3cccc(C#Cc4ccc(C5CCC5)s4)c3)nn(-c3nc(C(=O)O)cs3)c2CCC2CC2)cc1F`: the pIC50 was 6.52 in assay [1]; 6.24 in assay [2]; 6.42 in assay [3]; 6.20 in assay [5]; 6.24 in the assay on A673. The inhibition entry in the assay filed under Sus scrofa is “inactive”. Besides, the inhibition result in assay [4] is “Active”.
With `NS(=O)(=O)c1ccc(Cc2c(-c3cccc(C#Cc4ccc(C5CCC5)s4)c3)nn(-c3nc(C(=O)O)cs3)c2CC2CC2)cc1F`, the pIC50 in assay [1] was 6.57; in assay [2] it was 6.48; in assay [3] it was 6.31; with MIA PaCa-2, 6.04; in assay [5], 6.77. Also, the inhibition result in the assay filed under Sus scrofa was “inactive”. Besides, the inhibition result in assay [4] is “Active”.
As to `NS(=O)(=O)c1ccc(Cc2c(-c3ccc(F)c(C#CC4CCNCC4)c3)nn(-c3nc(C(=O)O)cs3)c2CC2CC2)cc1F`, the pIC50 in assay [1] was 5.59; in assay [2] it was 4.91; in assay [3], 5.05; in the assay on MIA PaCa-2 it was 4.76; in assay [5], 7.82. Also, in the assay filed under Sus scrofa, the inhibition result was “inactive”. Also, the inhibition entry in assay [4] is “Active”.
For `Cc1cnc(C#Cc2cccc(-c3nn(-c4nc(C(=O)O)cs4)c(CC4CC4)c3Cc3ccc(S(N)(=O)=O)c(F)c3)c2)o1`, the pIC50 is 6.92 in assay [1]; 6.28 in assay [2]; 6.35 in assay [3]; 6.17 with MIA PaCa-2; 7.92 in assay [5]. Also, the inhibition entry in the assay listed under Sus scrofa was “inactive”. Further, in assay [4], the inhibition entry is “Active”.
Consider `NS(=O)(=O)c1ccc(Cc2c(-c3ccc(F)c(C#CCN4CCOCC4)c3)nn(-c3nc(C(=O)O)cs3)c2CC2CC2)cc1F`, for which the pIC50 in assay [1] was 5.30; in assay [2] it was 4.81; in assay [3] it was 4.72; in assay [5], 6.97; with A673, 5.23. Moreover, the inhibition result in the assay listed under Sus scrofa was “inactive”. Further, in assay [4], the inhibition result was “Active”.

As usually defined, the pIC50 is the IC50 on a negative log10 scale, so that one unit is a factor of ten.
